Source: ChEMBL document CHEMBL4665889, “Design, Synthesis, and Pharmacological Characterization of a Neutral, Non-Prodrug Thrombin Inhibitor with Good Oral Pharmacokinetics” (J Med Chem, 2020)
The source made the active and inactive calls. The calls are words filed in the database; no cut-off is given here.

Assays:
[1] = AUC/dose in Wistar Hannover rat at 0.3 to 0.5 mg/kg, iv by LC-MS/MS analysis; format: ADME, organism-based; details: in vivo, dose 0.3-0.5 mg/kg, time <=24 hrs
Method in brief: (§1)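 Male Wistar Hannover rats, catheterized under isoflurane; one day later iv injection into lateral tail vein at 0.3 to 0.5 mg/kg in plasma containing 2% DMSO. Blood sampled via catheter from 0.033 to 24 h. Plasma precipitated with acetonitrile, analysed by LC-MS/MS (10 mM ammonium acetate pH 3.0/acetonitrile gradient). PK parameters calculated from plasma concentrations.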

[2] = Half life in Wistar Hannover rat at 0.3 to 0.5 mg/kg, iv by LC-MS/MS analysis; format: ADME, organism-based; details: in vivo, dose 0.3-0.5 mg/kg, time <=24 hrs; method in brief: as §1
[3] = Oral bioavailability in Wistar Hannover rat at 1 mg/kg by LC-MS/MS analysis; format: ADME, organism-based; details: in vivo, time <=24 hrs
Method in brief: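 Catheterized male Wistar Hannover rats dosed by gavage at 1 mg/kg in 10% ethanol/40% PEG/50% water. Blood taken via catheter at 0.083 to 24 h. Plasma precipitated with acetonitrile and analysed by LC-MS/MS. Bioavailability derived against iv dosing at 0.3 to 0.5 mg/kg.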

[4] = target: T1, Nuclear receptor subfamily 1 group I member 2 (Homo sapiens, UniProt O75469); test: Activation of human PXR human hepatocytes assessed as induction of CYP3A4 mRNA expression incubated for 48 hrs by qPCR analysis; format: ADME, tissue-based, Hepatocyte
T1 sequence (O75469 whole entry): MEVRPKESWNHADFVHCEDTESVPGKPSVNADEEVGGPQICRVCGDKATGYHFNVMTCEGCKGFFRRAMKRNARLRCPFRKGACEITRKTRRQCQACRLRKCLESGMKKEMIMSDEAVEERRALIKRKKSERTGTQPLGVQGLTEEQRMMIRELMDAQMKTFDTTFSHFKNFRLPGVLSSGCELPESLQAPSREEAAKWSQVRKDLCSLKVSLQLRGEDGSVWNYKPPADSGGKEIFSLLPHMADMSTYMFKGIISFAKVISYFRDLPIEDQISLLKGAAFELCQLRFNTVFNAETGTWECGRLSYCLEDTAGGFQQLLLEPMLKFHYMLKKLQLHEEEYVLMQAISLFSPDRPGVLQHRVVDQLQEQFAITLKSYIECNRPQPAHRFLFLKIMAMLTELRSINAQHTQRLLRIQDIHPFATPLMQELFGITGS
Method in brief: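 Human hepatocytes in collagen sandwich, cultured 1 d, then treated with eight 1:3 serial concentrations for 2 consecutive days with daily media change. mRNA isolated on magnetic beads, reverse transcribed, and quantified by TaqMan qRT-PCR against actin/tubulin. Fold induction over vehicle by ΔΔCt; NOEL reported.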

[5] = Protein binding in rat plasma; format: ADME, cell-free; details: read-out: PPB (converted)
Trypsin (Homo sapiens) = Trypsin (Homo sapiens) (UniProt P07477+P07478+P35030); test: Inhibition of purified human plasma trypsin up to 20 uM using Boc-Ile-Glu-Gly-Arg-AMC substrate incubated for 30 mins by fluorescence based assay; format: protein assay; details: dose microM <=20, time 30.0 min
Method in brief: (§2)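 Final levels: thrombin 0.02 nM; FXa 1.3 nM; FXIa 0.15 nM; plasmin 1.2 nM (substrate 50 μM); tPA 2 nM; kallikrein 0.2 nM; trypsin 0.1 nM; other AMC substrates 5 μM. FVIIa 0.5 pM coupled with tissue factor, factor X 12 nM, FXa substrate 50 μM.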

[6] = target: Plasminogen (Homo sapiens) (UniProt P00747); test: Inhibition of purified human plasma plasmin up to 20 uM using MeOSuc-Ala-Phe-Lys-AMC substrate incubated for 30 mins by fluorescence based assay; details: dose microM <=20, time 30.0 min; method in brief: as §2
[7] = target: Tissue-type plasminogen activator (Homo sapiens) (UniProt P00750); test: Inhibition of purified human plasma tPA up to 20 uM using CH3SO2-DPhe-Gly-Arg-AMC substrate incubated for 30 mins by fluorescence based assay; details: dose microM <=20, time 30.0 min; method in brief: as §2
[8] = target: Coagulation factor X (Homo sapiens) (UniProt P00742); test: Inhibition of purified human plasma factor-10a up to 20 uM using Boc-Ile-Glu-Gly-Arg-AMC substrate incubated for 30 mins by fluorescence based assay; details: dose microM <=20, time 30.0 min; method in brief: as §2
[9] = target: Plasma kallikrein (Homo sapiens) (UniProt P03952); test: Inhibition of purified human plasma kallikrein up to 20 uM using H-Pro-Phe-Arg-AMC substrate incubated for 30 mins by fluorescence based assay; details: dose microM <=20, time 30.0 min; method in brief: as §2
Plasma = test: Anticoagulation activity in human plasma assessed as drug level causing doubling of APTT incubated for 3 mins; format: functional; details: 0.05 h
[10] = Terminal half-life in orally dosed healthy human; format: ADME, organism-based; details: in vivo, po, read-out: beta t1/2 (converted)

Sequence of Tissue-type plasminogen activator (Homo sapiens) (P00750 36-562 limits assumed): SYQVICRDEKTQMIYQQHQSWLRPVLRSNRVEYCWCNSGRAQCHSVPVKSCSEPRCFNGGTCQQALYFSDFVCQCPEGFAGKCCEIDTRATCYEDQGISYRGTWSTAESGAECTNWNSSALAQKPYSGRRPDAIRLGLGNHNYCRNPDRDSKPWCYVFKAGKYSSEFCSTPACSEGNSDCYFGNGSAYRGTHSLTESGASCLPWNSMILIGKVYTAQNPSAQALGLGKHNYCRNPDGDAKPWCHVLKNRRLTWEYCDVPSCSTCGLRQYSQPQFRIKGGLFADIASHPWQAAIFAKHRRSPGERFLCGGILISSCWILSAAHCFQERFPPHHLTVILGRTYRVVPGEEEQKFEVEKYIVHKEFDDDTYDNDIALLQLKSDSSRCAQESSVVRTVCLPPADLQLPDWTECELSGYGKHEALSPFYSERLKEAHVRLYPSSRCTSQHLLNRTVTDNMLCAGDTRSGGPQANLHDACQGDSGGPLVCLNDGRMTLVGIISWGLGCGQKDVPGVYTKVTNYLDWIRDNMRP
Sequence of Coagulation factor X (Homo sapiens) (P00742 41-179 limits assumed): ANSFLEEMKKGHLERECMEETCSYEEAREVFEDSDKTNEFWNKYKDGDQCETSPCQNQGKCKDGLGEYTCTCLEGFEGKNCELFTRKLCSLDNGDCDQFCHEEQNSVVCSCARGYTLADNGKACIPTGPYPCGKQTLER
Sequence of Coagulation factor X (Homo sapiens) (P00742 235-488 limits assumed): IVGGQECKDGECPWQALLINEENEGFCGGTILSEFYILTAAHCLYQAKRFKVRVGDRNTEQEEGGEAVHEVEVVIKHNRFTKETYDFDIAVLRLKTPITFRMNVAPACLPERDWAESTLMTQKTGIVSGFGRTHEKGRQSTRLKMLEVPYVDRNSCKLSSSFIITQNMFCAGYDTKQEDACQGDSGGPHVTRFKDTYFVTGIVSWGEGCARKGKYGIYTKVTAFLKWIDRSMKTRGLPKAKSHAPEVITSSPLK
Sequence of Plasminogen (Homo sapiens) (P00747 97-580 limits assumed): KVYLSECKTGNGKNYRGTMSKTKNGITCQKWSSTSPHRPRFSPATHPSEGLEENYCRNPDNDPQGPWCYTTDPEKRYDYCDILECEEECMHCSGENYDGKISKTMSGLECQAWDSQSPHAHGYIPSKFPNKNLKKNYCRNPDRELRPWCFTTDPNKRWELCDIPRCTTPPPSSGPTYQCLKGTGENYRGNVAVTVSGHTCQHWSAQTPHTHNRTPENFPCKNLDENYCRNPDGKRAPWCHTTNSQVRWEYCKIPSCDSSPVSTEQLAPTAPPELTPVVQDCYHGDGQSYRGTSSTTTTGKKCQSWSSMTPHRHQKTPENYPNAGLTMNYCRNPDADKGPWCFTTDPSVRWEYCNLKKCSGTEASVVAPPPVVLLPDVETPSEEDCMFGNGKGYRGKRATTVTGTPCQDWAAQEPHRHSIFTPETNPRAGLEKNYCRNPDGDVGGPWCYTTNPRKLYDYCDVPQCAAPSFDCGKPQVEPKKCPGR
Sequence of Plasminogen (Homo sapiens) (P00747 581-810 limits assumed): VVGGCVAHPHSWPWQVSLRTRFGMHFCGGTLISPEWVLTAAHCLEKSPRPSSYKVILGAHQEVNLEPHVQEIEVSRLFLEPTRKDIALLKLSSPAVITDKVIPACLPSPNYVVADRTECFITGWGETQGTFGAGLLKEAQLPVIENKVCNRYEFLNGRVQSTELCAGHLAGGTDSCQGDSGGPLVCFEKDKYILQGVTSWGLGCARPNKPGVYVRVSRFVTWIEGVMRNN
Sequence of Plasma kallikrein (Homo sapiens) (P03952 20-390 limits assumed): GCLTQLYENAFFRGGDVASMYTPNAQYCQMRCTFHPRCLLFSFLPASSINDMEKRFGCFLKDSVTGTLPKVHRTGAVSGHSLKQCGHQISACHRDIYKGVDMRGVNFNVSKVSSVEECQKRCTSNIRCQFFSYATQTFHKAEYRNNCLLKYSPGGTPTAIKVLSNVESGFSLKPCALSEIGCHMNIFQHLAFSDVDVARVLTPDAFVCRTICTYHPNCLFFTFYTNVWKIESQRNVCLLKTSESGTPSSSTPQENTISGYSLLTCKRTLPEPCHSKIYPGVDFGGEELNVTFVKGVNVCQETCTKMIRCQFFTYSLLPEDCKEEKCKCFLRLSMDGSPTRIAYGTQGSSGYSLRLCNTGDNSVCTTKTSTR
Sequence of Plasma kallikrein (Homo sapiens) (P03952 391-638 limits assumed): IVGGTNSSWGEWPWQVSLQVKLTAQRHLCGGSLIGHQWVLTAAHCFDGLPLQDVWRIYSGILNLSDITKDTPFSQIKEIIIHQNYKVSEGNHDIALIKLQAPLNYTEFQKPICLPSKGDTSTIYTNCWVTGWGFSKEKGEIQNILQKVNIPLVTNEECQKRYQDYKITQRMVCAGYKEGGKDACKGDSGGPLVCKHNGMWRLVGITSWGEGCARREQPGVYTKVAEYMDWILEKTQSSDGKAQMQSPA

AUC/dose [1]: 0.34 kg·h/L
half-life [2]: 84 min
bioavailability [3]: 38%
fraction unbound [5]: 0.22
inhibition (Trypsin (Homo sapiens)): inactive
inhibition [6]: inactive
inhibition [7]: inactive
inhibition [8]: inactive
inhibition [9]: inactive
half-life [10]: 570 min
Compound: COc1cc(C(=O)N2C[C@H](C)OC[C@@H]2CCO)cc2nc(N[C@H](CF)c3cccc(Cl)c3)oc12
NOAEL [4]: > 10000 ng/mL
2aPTT (Plasma): 0.7 µM
